Hits are enriched below; roughly 2.6% of the tested compounds scored in any of these assays.
mABHD4 FP: inhibitors of mouse ABHD4; Q8VD66; purified mABHD4, FP-Rh probe fluorescence polarization; inhibition, % at 8.92 µM; hit rate 0.54% among 370,000; AID 720543;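 active = inhibition exceeding the mean over every tested compound plus 3 SD, cut at about 30% in these data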
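Material: mouse ABHD4 enzyme, wild type; Benchmarks: S159A mutant high control, sample median low control; Buffer or medium: HEPES pH 7.0, NaCl, Pluronic buffer; Signal: fluorescence polarization; Read-out: percent inhibition of probe binding, normalized to plate controls; Timing: pre-incubation 45 min, probe exposure 60 min, at 25 °C; Dosing: 8.92 µM, single dose.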
PRMT1 inh: inhibitors of human PRMT1; AID 652257; hit rate 1.3% among 370,000; Q99873; inhibition, % at 2.79 µM; recombinant PRMT1, activity-based probe fluorescence polarization;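 active = inhibition above about 21% made by adding two undisclosed values, limit read from the data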
SIAE inh: blocks human sialic acid acetylesterase; Q9HAT2; inhibition, % at 9.66 µM; hit rate 0.69% among 370,000; AID 1053197; SIAE FP-Rh probe binding, fluorescence polarization;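 active = inhibition above a cutoff: mean of compounds within the control limits plus 3 SD of those, cut at about 17% in these data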
Target sequence (Q9HAT2 whole entry, looked up): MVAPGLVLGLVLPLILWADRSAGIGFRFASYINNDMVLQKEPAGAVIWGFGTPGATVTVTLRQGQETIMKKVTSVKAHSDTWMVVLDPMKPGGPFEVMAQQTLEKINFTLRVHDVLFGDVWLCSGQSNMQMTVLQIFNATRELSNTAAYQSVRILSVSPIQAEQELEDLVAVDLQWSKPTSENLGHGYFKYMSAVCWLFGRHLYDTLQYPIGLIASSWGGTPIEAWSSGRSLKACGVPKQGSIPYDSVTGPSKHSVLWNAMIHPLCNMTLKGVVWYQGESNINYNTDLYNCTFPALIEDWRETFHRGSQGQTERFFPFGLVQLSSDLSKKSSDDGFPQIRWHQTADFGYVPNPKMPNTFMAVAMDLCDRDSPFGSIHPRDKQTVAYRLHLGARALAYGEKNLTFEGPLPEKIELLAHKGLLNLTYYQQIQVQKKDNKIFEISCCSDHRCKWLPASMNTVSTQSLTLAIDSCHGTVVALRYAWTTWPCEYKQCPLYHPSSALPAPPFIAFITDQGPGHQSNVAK
HTRA1 inhibitor: inhibitors of human serine peptidase HTRA1; recombinant HTRA1, FP-rhodamine activity-based probe, fluorescence polarization; Q92743; hit rate 0.5% among 340,000; inhibition, % at 5.96 µM; AID 504803; in the data active = inhibition above about 36%
TCR-CD3 inh: inhibitors of human TCR-CD3 interaction | AID 651800 | TAMRA-labeled TCR probe fluorescence, biochemical | hit rate 0.37% among 360,000 | inhibition, % at 9.4 µM; in the data active = inhibition above about 19%;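 note: recombinant mutant TCR 2C K166C tagged with TAMRA read by polarization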
PRMT1 inh conf: PRMT1 (human) inhibition, FP confirmation | hit rate 42% among 3,300 | recombinant His-PRMT1, activity-based probe fluorescence polarization | shares compounds with PRMT1 inh | inhibition, % at 2.79 µM | AID 687036;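 active = mean inhibition across replicates above the hit cutoff derived for the earlier primary screen, cut at about 22% in these data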
Of the large screens only hits and unclear results are named; the others gave an inactive call (follow-up assays come after a bar, where shown).

CCOC(=O)c1sc(N)c(C(=O)Nc2ccccc2OC)c1C	PRMT1 inh 26 | PRMT1 inh conf inactive
C=CCOc1ccc(Br)cc1/C=C1/SC(=Nc2ccc(C(=O)O)cc2)NC1=O	none
CN1/C(=C/C(=O)c2cccs2)Sc2ccccc21	PRMT1 inh 25.1 | PRMT1 inh conf inactive
CCN(CC)c1ccc(C=Nn2c(C)nnc2C)cc1	none (no result: HTRA1 inhibitor, TCR-CD3 inh)
O=C(O)CCC(=O)Nc1sc2c(c1C(=O)Nc1ccccc1)CCCCC2	PRMT1 inh 37.5 | PRMT1 inh conf inactive
Cc1ccc(-c2n[nH]c(=S)n2/N=C/C=C\c2ccccc2[N+](=O)[O-])cc1	PRMT1 inh 29.7 | PRMT1 inh conf inactive
Cc1cccc2sc(NC(=O)Cn3cccc3)nc12	PRMT1 inh 33 | PRMT1 inh conf inactive
COC(=O)[C@]1(CNC(C)=O)CC(=O)N(C)[C@@H]1c1ccccc1	none (no result: HTRA1 inhibitor, TCR-CD3 inh)
Cc1cccc(-c2cccc3c4c([nH]c23)[C@@H]2C[C@H](N(C)C(=O)c3ccccc3C)[C@H]([C@H](C)O)CN2CC4)c1	none (no result: HTRA1 inhibitor, TCR-CD3 inh)
Nc1[nH]c(C(=O)c2ccccc2)c(-c2ccccc2C(F)(F)F)c1C(=O)c1c[nH]c2ccccc12	none (no result: HTRA1 inhibitor)
CCCN(CCC)C1CC(=O)N(Cc2ccccc2)C1=O (stereo not given)	PRMT1 inh 76.5 | PRMT1 inh conf 23.6
COc1ccnc(CS(=O)c2nc3cc(C(O)(F)F)ccc3[nH]2)c1OC (stereo not given)	none
COc1ccc(CC(N)c2csc(NC(=O)Nc3ccc(OC)cc3)n2)cc1 (stereo not given)	none (no result: HTRA1 inhibitor)
Cc1[nH]c(=S)c(C#N)c(C)c1C(=O)Nc1ccccc1	PRMT1 inh 33 | PRMT1 inh conf inactive
CN(C(=O)c1sc2nc(N3CCOCC3)c3c(c2c1N)CCCC3)c1ccccc1	PRMT1 inh 26 | PRMT1 inh conf inactive
CCCCNC(=O)C1CCCN1C(=O)NCc1ccccc1OC (stereo not given)	none (no result: HTRA1 inhibitor, TCR-CD3 inh)
Cc1cc(-c2nnc(SCC(=O)Nc3nc(-c4ccc(Cl)cc4)cs3)o2)no1	PRMT1 inh 41.9 | PRMT1 inh conf inactive
CC(=O)NNC(=S)NC(=O)c1cccc([N+](=O)[O-])c1	PRMT1 inh 48 | PRMT1 inh conf inactive
O=C(COc1ccc(F)cc1Cl)Nc1nnc(-c2ccc(F)c(F)c2)o1	none (no result: HTRA1 inhibitor, TCR-CD3 inh)
O=c1[nH]c(-[n+]2ccc3ccccc3c2)c(/C=N/N=C(\[O-])c2ccccc2)s1	PRMT1 inh 54.1 | PRMT1 inh conf inactive
Cc1ccc(NCCN(C)C)c2c(=O)c3cc(O)ccc3sc12	none
Cc1ccc(-c2nc3cnccn3c2Nc2ccc3c(c2)OCO3)o1	PRMT1 inh 26 | PRMT1 inh conf inactive
O=C(O)/C(=C\c1ccc(-c2ccc(F)cc2)o1)c1ccccc1	PRMT1 inh 28.0 | PRMT1 inh conf inactive
Cc1ccc(CNC(=O)O[C@H]2CC[C@@]34CCCN3C(=O)CCC[C@H]4C2)cc1	none (no result: HTRA1 inhibitor, TCR-CD3 inh)
O=[N+]([O-])c1ccc(N2CCN(Cc3ccccc3)CC2)c2c1no[n+]2[O-]	PRMT1 inh 54.4 | PRMT1 inh conf inactive
Cc1[nH]c2ccccc2c1CC(=O)Nc1ccc(Nc2cccnc2)c(-c2ccc(F)c(F)c2)c1	none (no result: HTRA1 inhibitor)
CN(CCc1ccccc1)C(=O)c1cc2ccccn2n1	none (no result: HTRA1 inhibitor, TCR-CD3 inh)
NS(=O)(=O)c1ccc(NC(=S)NCc2ccco2)cc1	PRMT1 inh 26.9 | PRMT1 inh conf inactive
CCCCNC(=O)NCC1CCN(Cc2ccc(OC)cc2)CC1	none (no result: HTRA1 inhibitor, TCR-CD3 inh)
C/C(=C/c1c[n+](Cc2ccc3c(c2)OCO3)c(N)[nH]1)Cn1[nH]c(=O)n(-c2ccccc2)c1=O	none (no result: HTRA1 inhibitor, TCR-CD3 inh)
COc1ccc(NC(=O)N2CCC(N(C)CCC(C)C)CC2)cc1OC	none (no result: HTRA1 inhibitor, TCR-CD3 inh)
COC(=O)c1cc(-c2cnc(OC)nc2OC)c(=O)n2c1CCC2	none (no result: HTRA1 inhibitor, TCR-CD3 inh)
COC(=O)[C@]12C[C@H](CC(=O)NCc3ccccc3)C(=O)N(Cc3cccc4ccccc34)C1=C[C@H](C(C)C)O[C@@H]2C1CC1	none (no result: HTRA1 inhibitor, TCR-CD3 inh)
CCOC(=O)N1C2CCC(C2)N1C(=O)OCC	none
COc1cc(Cl)ccc1NC(=S)N(CCCN1CCOCC1)Cc1cn(C)c2ccccc12	PRMT1 inh 34 | PRMT1 inh conf 37
CCC1(O)C(=O)OCc2c1cc1n(c2=O)Cc2cc3cc(O)ccc3nc2-1 (stereo not given)	PRMT1 inh 28.5 | PRMT1 inh conf 30.7
COc1cccc(/C=C2\SC(=S)N(NC(=O)c3ccncc3)C2=O)c1	PRMT1 inh 37 | PRMT1 inh conf inactive
COc1ccc(C2=NN(C(=O)COC(=O)c3ccc(S(C)(=O)=O)c([N+](=O)[O-])c3)C(c3ccco3)C2)cc1 (stereo not given)	PRMT1 inh 40.7 | PRMT1 inh conf inactive

Bioassay records deposited in PubChem by The Scripps Research Institute Molecular Screening Center.
